# VIM-2 inh: blocks Pseudomonas aeruginosa VIM-2 metallo-beta-lactamase; purified VIM-2, nitrocefin hydrolysis, epi-absorbance fluorescence; inhibition, % at 5.6 µM; 0.89% of 290,000 active;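 active = inhibition above the mean of all tested compounds plus 3 SD, cutoff set per screening run, cut at about 7.5% in these data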;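 note: red hydrolysis product quenches plate fluorescence so inhibitors raise well fluorescence; 0% = enzyme with DMSO and 100% = DMSO without enzyme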
# MEKK2 WT-MEK5: raises or lowers MEK5 binding to wildtype human MEKK2 PB1 domain; Q9Y2U5; bead flow cytometry, Alexa488-MEK5 binding to MEKK2 WT; actives lie on both sides; binding response (% of control), % at 10 µM; 1.1% of 290,000 active; in the data active = binding response below about 67% or above about 130%
# IMP-1 inhibitor: inhibitors of Pseudomonas aeruginosa IMP-1 metallo-beta-lactamase; purified IMP-1, nitrocefin hydrolysis, epi-absorbance fluorescence; inhibition, % at 5.6 µM; 0.45% of 290,000 active; AID 1556;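 active = inhibition above the mean plus 3 SD of all compounds in the same screening run, cut at about 4.5% in these data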;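 note: 0% = IMP-1 with DMSO and 100% = DMSO wells lacking enzyme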
#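 Test system: recombinant IMP-1 enzyme, purified / Medium: HEPES buffer pH 7.1 with ZnSO4 and Brij 35 / Doses: single dose, 5.6 µM / Times: 25 °C, 15 min preincubation, 25 min reaction / Detection: Epi-absorbance via hydrolysed-nitrocefin quenching of white-plate fluorescence, 480/530 nm, EDTA stop / Evaluation: percent inhibition from optical density relative to buffer-blank wells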
# MEKK3 PB1 HTS: modulators (inhibitors or enhancers) of MEK5 binding to human MEKK3 PB1 domain | Q99759 | bead-based flow cytometry, Alexa488-MEK5 binding to MEKK3; actives lie on both sides; 0 = blocked by unlabeled MEK5, 100 = vehicle | binding response (% of control), % at 10 µM | 1.4% of 290,000 active;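 active = binding response more than 3 SD above or below the average of its plate-row segment, actives on both sides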;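 note: Alexa488 bead fluorescence after subtracting the streptavidin-only scavenger bead signal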
# Target sequence (Q99759 whole entry, looked up, the tested form may be a part): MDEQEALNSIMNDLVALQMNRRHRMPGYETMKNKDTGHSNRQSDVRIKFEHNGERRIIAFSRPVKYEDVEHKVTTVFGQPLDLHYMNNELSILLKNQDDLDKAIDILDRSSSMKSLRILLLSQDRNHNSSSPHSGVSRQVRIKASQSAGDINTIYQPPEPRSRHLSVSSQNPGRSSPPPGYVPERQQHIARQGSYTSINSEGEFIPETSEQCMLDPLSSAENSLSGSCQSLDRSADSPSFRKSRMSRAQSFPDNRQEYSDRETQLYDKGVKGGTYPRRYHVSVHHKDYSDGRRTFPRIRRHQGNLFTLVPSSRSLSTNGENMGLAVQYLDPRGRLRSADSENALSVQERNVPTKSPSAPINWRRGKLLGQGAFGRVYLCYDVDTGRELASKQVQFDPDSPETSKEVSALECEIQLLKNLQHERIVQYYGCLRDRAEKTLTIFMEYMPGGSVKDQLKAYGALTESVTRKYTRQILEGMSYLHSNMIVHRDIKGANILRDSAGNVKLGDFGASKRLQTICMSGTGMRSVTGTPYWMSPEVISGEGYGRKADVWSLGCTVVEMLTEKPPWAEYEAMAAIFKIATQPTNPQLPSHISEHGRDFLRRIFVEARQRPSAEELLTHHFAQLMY
# MEKK2mut PB1 HTS: signal of MEK5 binding to mutant human MEKK2 PB1 domain; bead flow cytometry, Alexa488-MEK5 binding to MEKK2 mutant; percent response, % at 10 µM; 0.35% of 290,000 active; AID 1530; in the data active = percent response above about 24%, passing the limit was not always enough
# MEKK2wt confirm: raises or lowers MEK5 binding to wildtype human MEKK2, retest | shares compounds with MEKK3 PB1 HTS | bead flow cytometry, Alexa488-MEK5 binding to MEKK2 WT; actives lie on both sides | binding response (% of control), % at 10 µM | 2.4% of 5,900 active | AID 1892; in the data active = binding response below about 16% or above about 210%; inactive = in between
# MEKK2mut confirm: signal of MEK5 binding to mutant human MEKK2, retest. percent response, % at 10 µM. shares compounds with MEKK3 PB1 HTS. AID 1893. 2% of 5,900 active. bead flow cytometry, Alexa488-MEK5 binding to MEKK2 mutant; in the data active = percent response mostly above about 71%, no sharp cut-off; inactive = mostly below about 38%;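 note: higher means compound restores mutant binding toward wildtype level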
# MEKK3 confirm: MEKK3-MEK5 PB1 inhibition, single concentration confirmation | shares compounds with MEKK3 PB1 HTS | binding response (% of control), % at 10 µM | bead flow cytometry, Alexa488-MEK5 binding to MEKK3; hits give low values | 1.8% of 5,900 active;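 active = binding response below 72% of control, or above a set upper limit, though filed actives all read lower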;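 note: 100% = DMSO only wells and 0% = binding blocked by excess unlabeled MEK5; lower values mean stronger disruption of MEK5 binding to MEKK3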
# The depositor's hits bear a star; · = no result shown; [ ] = another dose, or the depositor's remark. Sampled rows, rich in hits. Any-hit rate of the full collection: about 3.4%.
SMILES,VIM-2 inh,MEKK2 WT-MEK5,IMP-1 inhibitor,MEKK3 PB1 HTS,MEKK2mut PB1 HTS,MEKK2wt confirm,MEKK2mut confirm,MEKK3 confirm
O=C(NCc1cccc(Br)c1)C1CC(c2ccc(C(F)(F)F)cc2)=NO1 (configuration not stated),·,102.0,·,106.0,3.0,·,·,·
CCN(Cc1ccccc1)S(=O)(=O)c1ccc(C(=O)N(CCCN(C)C)c2nc3c(F)cccc3s2)cc1,-0.9,190.0*,-0.8,110.0,43.0*,203.0,39.0,106.0
CCOC(=O)Cn1c(=N)n(CCOc2ccc3ccccc3c2)c2ccccc21,-4.0,146.0*,-2.4,105.0,19.0,150.0,23.0,104.0
Cc1cnc(C(=O)Nc2nnc(C)s2)cn1,-3.7,107.0,-4.5,105.0,3.0,·,·,·
CCCCn1c(N)c(-c2nc3ccccc3o2)c2c([N+](=O)[O-])nn(C)c(=O)c21,-3.8,112.0,-3.8,115.0,0.0,·,·,·
COc1ccc(S(=O)(=O)N2CCC(C(=O)Nc3cccc(C(C)=O)c3)CC2)cc1,-1.8,109.0,-3.0,124.0,-10.0,·,·,·
CSc1oc(-c2ccco2)nc1S(=O)(=O)c1ccc(Br)cc1,-2.2,109.0,-2.3,101.0,6.0,·,·,·
COc1ccc2c(c1)nc(CN1CCN(CCO)CC1)n2C,-4.3,128.0,-4.7,110.0,32.0*,105.0,1.0,102.0
CCCCCCC(C)OC(=O)Nc1cccc2ccccc12 (configuration not stated),-1.7,77.0,-2.3,70.0*[inhibitor],1.0,91.0,-11.0,94.0
CC(C)CCN1CC(C(=O)NCc2ccc(F)cc2)CC1=O (configuration not stated),-1.9,105.0,-3.3,105.0,2.0,·,·,·
COc1ccc(C)cc1Nc1n[n+](-c2ccccc2)c(-c2ccc(NC(C)=O)cc2)s1,-3.9,142.0*,-1.3,106.0,10.0,147.0,30.0,107.0
O=C(COC(=O)Cc1ccc(Cl)cc1)Nc1ccccc1-c1ccccc1,-0.2,98.0,-4.3,97.0,5.0,·,·,·
COc1ccc(/C=N/NC(=O)CN(Cc2ccccc2)S(=O)(=O)c2ccc3c(c2)OCCO3)cc1,-5.2,97.0,-5.7,106.0,2.0,·,·,·
CC1CCc2sc(C(=O)N=Nc3c(O)[nH]c4ccccc34)cc2C1 (configuration not stated),-2.9,106.0,-4.6,130.0*,0.0,101.0,6.0,103.0
CCN(C1CCCCC1)S(=O)(=O)c1ccc(-n2cnnn2)c(C)c1,-3.0,97.0,-2.8,99.0,0.0,·,·,·
COc1ccc(C(=O)Nc2c(C)ccc3nsnc23)cc1[N+](=O)[O-],-0.3,100.0,-4.0,100.0,-3.0,·,·,·
Cc1csc(-c2cnn(-c3ccccc3)c2NC(=O)c2cccc(C(F)(F)F)c2)n1,0.6,119.0,-6.3,131.0*,7.0,109.0,8.0,102.0
COCCNC(=O)C(OC(=O)c1ccco1)c1ccccc1OC (configuration not stated),1.0,122.0,0.1,123.0*,6.0,100.0,-4.0,98.0
CC(C)(C)NC(=O)N1CCC(CO)(Cc2ccccc2Cl)CC1,-2.8,95.0,-2.8,107.0,1.0,·,·,·
CC1CCN(CCCCOc2ccc([N+](=O)[O-])cc2)CC1,0.0,·,-1.7,·,·,·,·,·
CCC(C)NS(=O)(=O)c1ccc(OCC(=O)N2CCCCC2)cc1 (configuration not stated),-2.3,98.0,-3.4,100.0,-1.0,·,·,·
CCN(CC)CCNC(=O)c1cc2c(-c3ccc(Cl)cc3)nn(C)c2s1,2.2,191.0*,-2.5,109.0,21.0,155.0,26.0,103.0
Cc1ccc(-n2nnc3c(=O)n(Cc4ccccn4)cnc32)cc1C,-1.2,97.0,-2.5,109.0,175.0*,96.0,2.0,102.0
COc1ccc(-c2ccnc(SCC(=O)N3CCN(c4ccccc4)CC3)n2)cc1,-1.9,121.0,-3.1,137.0*,28.0,105.0,2.0,104.0

# Screening data (PubChem BioAssay)
